From PubChem BioAssay
This is a sample that favours compounds with a hit; in the whole collection about 5.8% have one here.
Pf Dd2 inh: P. falciparum Dd2 growth inhibitors, primary screen, SYBR Green fluorescence, single dose replicates; 72 h; active compounds read low; activity change, % at 10 µM; 2.3% of 94,000 active; in the data active = activity change below about -80%; inconclusive = no clear call, values can overlap the other calls
T cruzi growth-1: T. cruzi intracellular proliferation inhibitors, primary screen, cell-based, beta-gal Tulahuen parasites, NIH3T3 host, luminescence. 5.9% of 77,000 active. T. cruzi beta-gal in NIH3T3, GalScreen luminescence, 90 h. inhibition, % at 8.34 µM. AID 624255, 2012;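 active = mean inhibition above about 93%, with at least 55% of replicates each passing it, limit read from the data, passing the limit was not always enough; inconclusive = only one of those two conditions holds; inactive = neither condition holds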
GASC1 inh: inhibitors of GASC-1 (KDM4C) histone demethylase, primary screen, biochemical, single concentration HTS; GST-KDM4C 2-372, H3K9me3 peptide, LANCE TR-FRET; 0.15% of 96,000 active; inhibition, % at 12.5 µM; AID 720574, 2013;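 active = mean replicate inhibition above about 25%, with at least 55% of replicates also reaching it, limit read from the data, passing the limit was not always enough; inconclusive = only one of those two conditions met; inactive = neither condition met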
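System – N-terminal GST-fused human GASC-1 (KDM4C) fragment, residues 2-372 · Input – enzyme final amount 10 nM · Technique – LANCE TR-FRET, Eu antibody, ULight-streptavidin, EDTA, ex 340 nm, em 618/671 nm · Medium – HEPES buffer, pH 7.5, plus ascorbate · Incubation – enzyme reaction 30 min, then detection 60 min, both room temperature · Reagent – H3K9me3 peptide with Fe(II)/2OG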
IDH1 mut inh: inhibitors of IDH1 R132H reductase, primary screen, biochemical, plate reader, single point. 0.18% of 70,000 active. diaphorase/resazurin fluorescence, 60 min. Isocitrate dehydrogenase [NADP] cytoplasmic (Homo sapiens), O75874. inhibition, % at 10 µM; in the data active = inhibition above about 34%; inconclusive = no clear call, values can overlap the other calls; inactive = below about 11%;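 note: 0% = DMSO and 100% = no enzyme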
Target sequence (O75874 whole entry R132H): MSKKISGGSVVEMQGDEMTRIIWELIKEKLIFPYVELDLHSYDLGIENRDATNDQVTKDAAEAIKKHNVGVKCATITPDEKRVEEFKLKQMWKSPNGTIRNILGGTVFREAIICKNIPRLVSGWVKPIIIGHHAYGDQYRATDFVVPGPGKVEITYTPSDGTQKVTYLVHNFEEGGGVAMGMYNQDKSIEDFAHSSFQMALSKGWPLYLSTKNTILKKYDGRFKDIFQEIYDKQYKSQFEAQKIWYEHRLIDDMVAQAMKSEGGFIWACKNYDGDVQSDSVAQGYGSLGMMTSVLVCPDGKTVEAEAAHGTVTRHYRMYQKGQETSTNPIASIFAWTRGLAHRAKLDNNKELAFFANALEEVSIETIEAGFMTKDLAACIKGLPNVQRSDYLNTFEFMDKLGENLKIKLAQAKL
T cruzi growth-2: T. cruzi intracellular proliferation inhibitors, confirmation, cell-based, NIH3T3 host, beta-gal parasite, luminescence, cherry-pick | 72% of 5,600 active | shares compounds with T cruzi growth-1 | inhibition, % at 8.35 µM | AID 651739, 2012 | T. cruzi beta-gal in NIH3T3, GalScreen luminescence, 90 h;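 active = mean replicate inhibition above about 95% and at least 55% of replicates individually reaching it, limit read from the data; inconclusive = only one of the two criteria is met; inactive = neither criterion is met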
T cruzi growth-3: inhibitors of intracellular T. cruzi replication, confirmation, NIH3T3 host cells, beta-gal parasites, cherry-pick, set 2; shares compounds with T cruzi growth-1; AID 651740, 2012; inhibition, % at 2.09 µM; 21% of 5,600 active; T. cruzi beta-gal in NIH3T3, GalScreen luminescence, 90 h;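 active = mean inhibition above about 95%, with at least 55% of replicates also reaching it, limit read from the data; inconclusive = meets just one of the two conditions; inactive = meets neither condition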;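 note: plate controls were neutral control median for no effect and positive control median for full effect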
NIH3T3 tox: cytotoxicity in mouse NIH/3T3 fibroblasts, confirmation, cytotoxicity control for T. cruzi proliferation inhibitor project, cell-based, cherry-pick, single point. shares compounds with T cruzi growth-1. NIH/3T3 viability, CellTiter-Glo ATP luminescence, 90 h. cytotoxicity (signal decrease), % at 8.35 µM. 14% of 5,600 active;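 active = mean signal decrease across replicates above about 35% based on untreated-well scatter, with enough replicates individually passing, limit read from the data; inconclusive = no rule stated though some were filed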;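 note: 0% = median of neutral control wells and 100% = median of positive control wells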
3T3 cytotox 2: NIH/3T3 fibroblast cytotoxicity, confirmation, cytotoxicity control, cell-based, cherry-pick, single point, set 2 | shares compounds with T cruzi growth-1 | NIH/3T3 viability, CellTiter-Glo ATP luminescence, 90 h | inhibition, % at 24.9 µM | 56% of 5,600 active | AID 651744, 2012;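 active = mean loss of cell viability signal at or above a set limit, and enough replicates individually reaching it; inconclusive = meets only the mean limit or only the replicate share; inactive = meets neither condition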;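 note: 0% = median of neutral control wells and 100% = median of positive control wells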
Starred values were filed as active, the others as inactive; ? = inconclusive; . = no result given.

SMILES | Pf Dd2 inh | T cruzi growth-1 | GASC1 inh | IDH1 mut inh | T cruzi growth-2 | T cruzi growth-3 | NIH3T3 tox | 3T3 cytotox 2
CO[C@@H](CN(C)C(=O)Nc1ccc(Cl)cc1)[C@@H](C)CN(Cc1ccccc1Cl)[C@H](C)CO | -46 | 111* | -1 | 0 | 106* | 64 | 28 | 31*
O=C(C[C@H]1C[C@@H]2c3cc(NC(=O)NC4CCCC4)ccc3O[C@@H]2[C@@H](CO)O1)NCC1CC1 | -5 | 9 | 0 | 0 | . | . | . | .
CO[C@@H]1CN(C)C(=O)c2cc(NC(=O)Nc3cccc(F)c3)ccc2OC[C@@H](C)N(C)C[C@H]1C | -57 | -31 | 0 | 0 | . | . | . | .
C[C@@H]1CN([C@H](C)CO)C(=O)Cc2cc(NC(=O)Cc3cn(C)c4ccccc34)ccc2O[C@@H]1CN(C)Cc1ccc(Oc2ccccc2)cc1 | -28 | 59 | -1 | 0 | . | . | . | .
CN(C)C(=O)c1ccc(-c2ccc3c(c2)[C@H]2[C@H](CCN2C(=O)Cc2ccccn2)[C@H](CO)N3C)cc1 | -30 | 90 | -1 | . | . | . | . | .
C[C@H]1CN([C@@H](C)CO)S(=O)(=O)c2ccc(-c3ccncc3)cc2O[C@@H]1CN(C)C(=O)c1cccc(F)c1 | -59 | 114* | 0 | 0 | 92 | 67 | 8 | ?
O=C(CCn1cnc2ccccc2c1=O)Nc1ccc2c(c1)Cc1ccccc1-2 | . | . | . | 0 | . | . | . | .
C[C@@H]1CN([C@@H](C)CO)C(=O)c2cccc(NC(=O)c3cnccn3)c2O[C@H]1CN(C)Cc1ccc2c(c1)OCO2 | -15 | 49 | 8 | . | . | . | . | .
C[C@@H]1CN([C@@H](C)CO)C(=O)CCCn2cc(nn2)CO[C@H]1CN(C)C(=O)Nc1ccccc1C(F)(F)F | 6 | 30 | 1 | -5 | . | . | . | .
CCCC#Cc1ccc2c(c1)O[C@@H](CN(C)C(=O)CC1CC1)[C@H](C)CN([C@H](C)CO)S2(=O)=O | -45 | 112* | -2 | 1 | 100* | -21 | 21 | 24*
C[C@@H]1CN([C@H](C)CO)C(=O)c2cccc(NC(=O)c3nc4ccccc4s3)c2O[C@H]1CN(C)S(=O)(=O)c1ccccc1 | -77 | 59 | 1 | . | . | . | . | .
COCC#Cc1ccc2c(c1)O[C@H](CN(C)S(=O)(=O)c1cccc(F)c1)[C@H](C)CN([C@H](C)CO)S2(=O)=O | -82* | 107* | 5 | -1 | 93 | 74 | 30 | 63*
C[C@H]1CN([C@@H](C)CO)C(=O)c2cccc(NC(=O)Nc3ccccc3)c2O[C@@H]1CN(C)Cc1ccc(C(=O)Nc2ccccc2N)cc1 | -88* | 100* | -1 | . | 101* | 99* | ? | 80*
Cc1ccc(S(=O)(=O)N(C)C[C@H]2OCCCC[C@@H](C)Oc3ccc(NC(=O)Cc4ccccc4)cc3C(=O)N([C@@H](C)CO)C[C@H]2C)cc1 | -65 | 108* | -1 | . | 106* | 61 | -19 | -3
COc1ccc(NC(=O)N2CC[C@@H]3[C@H]2c2cc(-c4ccc(F)cc4)ccc2N(C)[C@H]3CO)cc1 | -18 | 62 | -3 | . | . | . | . | .
COc1ccc(S(=O)(=O)N(C)C[C@@H]2OCCCC[C@@H](C)Oc3ccc(NC(=O)Nc4ccc(C(F)(F)F)cc4)cc3C(=O)N([C@@H](C)CO)C[C@H]2C)cc1 | -75 | 90 | 0 | . | . | . | . | .
C[C@H](O)C#Cc1ccc2c(c1)O[C@H](CN(C)C(=O)Cc1ccccn1)[C@H](C)CN([C@@H](C)CO)S2(=O)=O | 24 | 51 | -1 | . | . | . | . | .
